Measurements as given in ChEMBL document CHEMBL4130526, “Structure-Activity Relationship Study of Leucyl-3-epi-deoxynegamycin for Potent Premature Termination Codon Readthrough” (ACS Med Chem Lett, 2017).

Experiments:
[1] = system: Mus musculus; assay: Mutation read through activity in READ mouse on C57/BL6 background expressing premature termination codon TGA-containing mouse dystrophin gene exon 23 nucleotide sequence gene exon 23 assessed as ratio of luciferase activity to beta-galactosidase activity at 1 mg/20g body weight, sc administered daily for 7 days measured post last dose by dual luciferase reporter gene assay relative to control; type: functional
In short: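 READ mice carry a dual reporter split by a PTC. Subcutaneous injection into the abdominal region at 1 mg in 0.2 mL saline per 20 g body weight, daily for 7 days. Negative control: saline. Positive control: arbekacin. Readthrough reported as mean ± SD.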

[2] = species: Mus musculus; assay: (§1) Mutation read through activity at premature termination codon TGA-containing mouse dystrophin gene exon 23 nucleotide sequence expressed in African green monkey COS7 cells assessed as ratio of luciferase activity to beta-galactosidase activity at 200 uM after 48 hrs by dual luciferase reporter gene assay relative to control; type: cell-based
In short: (§2)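 COS-7 cells carrying a dual-reporter plasmid (β-galactosidase and luciferase genes joined by a TGA-containing stop sequence). Compounds were tested at 200 μM; the dose-dependent series ran 10–200 μM. Activity is reported as a ratio relative to D-MEM control, as mean ± SD, n = 3.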

[3] = system: NHDF; assay: Cytotoxicity against HDF assessed as reduction in cell viability at 200 uM after 48 hrs by WST1 assay; type: cell-based; conditions: human
[4] = system: COS-7; assay: Cytotoxicity against African green monkey COS7 cells assessed as reduction in cell viability at 200 uM after 48 hrs by WST1 assay; type: cell-based; conditions: chlorocebus aethiops, cos-7, 48 h
[5] = species: Mus musculus; assay: as §1, with “TAG-containing” for “TGA-containing”; type: cell-based
[6] = species: Mus musculus; assay: as §1, with “TAA-containing” for “TGA-containing”; type: cell-based
[7] = species: Mus musculus; assay: as §1, with “activity” for “activity at 200 uM”; type: cell-based; in short: as §2
[8] = species: Mus musculus; assay: as §1, with “control relative to in-frame control containing TGG” for “control”; type: cell-based
[9] = biological target: T1, Liver carboxylesterase (Sus scrofa, UniProt Q29550); assay: Prodrug conversion assessed as porcine liver esterase-mediated TCP-126 formation at 2 mM up to 6 hrs by RP-HPLC method; type: ADME; conditions: pig, isolated protein, 2000 µM, TDE = time-dependent effect
T1 sequence (Q29550 whole entry): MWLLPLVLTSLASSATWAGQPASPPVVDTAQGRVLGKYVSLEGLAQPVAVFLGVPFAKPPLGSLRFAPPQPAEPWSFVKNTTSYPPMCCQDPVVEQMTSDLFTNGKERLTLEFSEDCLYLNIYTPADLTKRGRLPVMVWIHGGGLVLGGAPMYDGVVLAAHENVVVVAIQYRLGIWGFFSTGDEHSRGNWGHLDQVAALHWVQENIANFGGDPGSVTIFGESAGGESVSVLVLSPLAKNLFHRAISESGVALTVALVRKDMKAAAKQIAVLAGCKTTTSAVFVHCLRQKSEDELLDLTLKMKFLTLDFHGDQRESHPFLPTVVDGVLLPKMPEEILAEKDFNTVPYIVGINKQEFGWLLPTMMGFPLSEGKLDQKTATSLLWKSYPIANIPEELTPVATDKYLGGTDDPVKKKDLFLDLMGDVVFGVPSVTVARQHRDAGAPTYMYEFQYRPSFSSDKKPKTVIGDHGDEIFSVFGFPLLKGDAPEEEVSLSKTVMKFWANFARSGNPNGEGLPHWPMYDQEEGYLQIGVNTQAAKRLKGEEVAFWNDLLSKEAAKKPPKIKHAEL
In short: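 Incubated with porcine liver esterase (110 units/mL) in 100 mM phosphate buffer, pH 7.4, at 37 °C. Reaction mixtures were analysed by RP-HPLC over time for conversion to the parent compound. The new metabolite peak was collected and identified by high-resolution MS.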

[10] = system: Mus musculus; assay: Acute toxicity in B10 mouse assessed reduction in body weight at 10 mg/day/20g body weight, sc for 14 days and measured on day 1; type: organism-based; conditions: in vivo, 336 h
In short: (§3)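 Single subcutaneous injection into the abdominal region of B10 mice at 10 mg day–1 20 g–1 body weight, given only once. Body weight tracked over 2 weeks. Treated group n = 4; saline-injected B10 mice (n = 3) served as controls.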

[11] = system: Mus musculus; assay: Acute toxicity in B10 mouse assessed as change in body weight at 10 mg/day/20g body weight, sc for 14 days and measured on 1 to 7 and 14 days; type: organism-based; conditions: in vivo, 336 h; in short: as §3
[12] = Stability in 100 mM phosphate buffer (pH 7.4) assessed as parent compound remaining at 200 uM measured after 6 hrs in absence of esterase by RP-HPLC and high-resolution mass spectrometry method

| SMILES | fold change (FC) [2] | Activity [3] | Activity [4] | also measured |
| --- | --- | --- | --- | --- |
| NCC[C@H](O)C(=O)N[C@@H]1C[C@H](N)[C@@H](O[C@H]2O[C@H](CN)CC[C@H]2N)[C@H](O)[C@H]1O[C@H]1O[C@H](CO)[C@@H](O)[C@H](N)[C@H]1O [ARBEKACIN] |  |  |  | fold change (FC) [1]: 1.94 |
| CC(C)C[C@H](N)C(=O)N[C@@H](CCCN)CC(=O)NN(C)CC(=O)OCc1cccc(Cl)c1 | 5.37 | Non-Toxic | Non-Toxic |  |
| CC(C)C[C@H](N)C(=O)N[C@@H](CCCN)CC(=O)NN(C)CC(=O)OCc1ccccc1[N+](=O)[O-] | 9.15 | Non-Toxic | Non-Toxic |  |
| CN(CC(=O)O)NC(=O)C[C@H](CCCN)NC(=O)[C@@H](N)Cc1ccccc1 | 2.13 |  |  |  |
| CC(C)C[C@H](O)C(=O)N[C@@H](CCCN)CC(=O)NN(C)CC(=O)O | 1.33 |  |  |  |
| CC(C)C[C@H](N)C(=O)N[C@@H](CCCN)CC(=O)NN(C)CC(=O)O | 2.25 to 2.72 | Non-Toxic | Non-Toxic | fold change (FC) [5]: 1.3; fold change (FC) [6]: 1.11 |
| COc1cccc(COC(=O)CN(C)NC(=O)C[C@H](CCCN)NC(=O)[C@@H](N)CC(C)C)c1 | 5.15 | Non-Toxic | Non-Toxic |  |
| CC(C)[C@H](N)C(=O)N[C@@H](CCCN)CC(=O)NN(C)CC(=O)O | 1.87 |  |  |  |
| CN(CC(=O)O)NC(=O)C[C@H](CCCN)NC(=O)[C@@H](N)Cc1ccc(O)cc1 | 1.92 |  |  |  |
| CC(C)C[C@H](N)C(=O)N[C@@H](CCCN)CC(=O)NN(C)CC(=O)OCc1ccccc1Br | 8.84 to 8.89 | Non-Toxic | Non-Toxic | Activity [7]: Dose-dependent effect; fold change (FC) [5]: 2.55; fold change (FC) [6]: 1.22; Activity [8]: 2.69%; Drug metabolism [9]: Tde; fold change (FC) [1]: 1.59; Activity [10]: Toxic; Activity [11]: Non-Toxic; remaining at 6 h, 200 µM [12]: 99% |
| CN(CC(=O)O)NC(=O)C[C@H](N)C[C@@H](O)CN | 1.54 |  |  |  |
| CC(C)C[C@H](N)C(=O)N[C@@H](CCCN)CC(=O)NN(C)CC(=O)OCc1ccccc1 | 8.92 | Non-Toxic | Non-Toxic |  |
| CC(C)C[C@@H](N)C(=O)N[C@@H](CCCN)CC(=O)NN(C)CC(=O)O | 1.3 |  |  |  |
| CN[C@@H]1[C@@H](O)[C@@H](O[C@H]2[C@H](O)[C@@H](O[C@H]3O[C@H]([C@H](C)O)[C@@H](O)[C@H](O)[C@H]3N)[C@H](N)C[C@@H]2N)OC[C@]1(C)O | 7.2 | Non-Toxic | Non-Toxic |  |
| CN(CC(=O)O)NC(=O)C[C@H](CCCN)NC(=O)CN | 2.1 |  |  |  |
